# Experimental data from different studies.
# Protocols differ between the studies behind these lines.
# Target: Serine/threonine-protein kinase ULK3 (ULK3, Homo sapiens, UniProt Q6PHR2)
# Sequence (Q6PHR2 1-472, as in one of the studies): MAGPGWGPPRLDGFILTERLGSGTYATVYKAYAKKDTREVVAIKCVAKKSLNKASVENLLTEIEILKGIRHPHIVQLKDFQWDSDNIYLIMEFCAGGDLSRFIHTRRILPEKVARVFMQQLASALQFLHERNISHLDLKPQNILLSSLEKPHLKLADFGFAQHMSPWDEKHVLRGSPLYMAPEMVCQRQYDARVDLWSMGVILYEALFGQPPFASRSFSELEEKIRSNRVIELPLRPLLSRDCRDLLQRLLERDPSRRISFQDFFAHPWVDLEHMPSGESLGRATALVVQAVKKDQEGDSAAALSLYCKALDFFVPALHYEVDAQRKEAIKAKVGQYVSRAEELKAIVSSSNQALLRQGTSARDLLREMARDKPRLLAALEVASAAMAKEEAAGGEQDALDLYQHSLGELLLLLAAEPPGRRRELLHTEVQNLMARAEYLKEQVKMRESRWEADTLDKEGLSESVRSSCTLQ
Structure (SMILES),effect on,action,technique,tested at,measurement,value
C=CC(=O)N1CCC([C@@H]2CCNc3c(C(N)=O)c(-c4ccc(Oc5ccccc5)cc4)nn32)CC1,enzyme activity,inhibitor,,1 µM,inhibition,11%
C#Cc1cc(-c2cc(Nc3nc(N[C@@H](C)c4ccc(F)cn4)ncc3Cl)n[nH]2)ccc1C=O,enzyme activity,inhibitor,,0.2 µM,inhibition,57.5%
C=CC(=O)N1CCC[C@@H](n2nc(-c3ccc(Oc4ccccc4)cc3)c3c(N)ncnc32)C1,enzyme activity,inhibitor,,1 µM,inhibition,29%
Cc1ccc(NC(=O)c2ccnc(C(F)(F)F)c2)cc1-c1cc(OCCO)nc(N2CCOCC2)c1,binding,,competition with immobilised ligand,1 µM,remaining binding,85%
COc1ccc2oc(-c3ccc4nc(N)oc4c3)c/c(=N\c3ccccc3NC(=O)CCN)c2c1,binding,,,1 µM,remaining binding,96%
C1=C/COCc2cc(ccc2OCCN2CCCC2)Nc2nccc(n2)-c2cccc(c2)COC/1,cell-free assay,,,0.1 µM,remaining signal,57%
CN1CCN(C(=O)c2ccc(NC(=O)Nc3ccc(N(C)c4ccnc(Nc5ccc(CS(C)(=O)=O)cc5)n4)cc3)cc2)CC1,binding,,competition with immobilised ligand,1 µM,remaining binding,7.6%
CCCCC(=O)Nc1ccc(-c2ccc3ncn(CCC)c(=O)c3c2)cn1,binding,,competition with immobilised ligand,0.5 µM,remaining binding,99%
